40 compounds from ChEMBL document CHEMBL4229555, “Design, synthesis and structure-activity relationship study of novel naphthoindolizine and indolizinoquinoline-5,12-dione derivatives as IDO1 inhibitors” (Bioorg Med Chem, 2018) can be followed below.

The target of assay [1] is T1, Indoleamine 2,3-dioxygenase 1 (Homo sapiens, UniProt P14902). As to the kind of experiment: Inhibition of IDO1 (unknown origin) assessed as reduction in N'-formlylkynurenine formation at 1 uM using D-Tryptophan as substrate in presence of ascorbate and methylene blue relative to control.
Target sequence in this assay (P14902 whole entry, looked up): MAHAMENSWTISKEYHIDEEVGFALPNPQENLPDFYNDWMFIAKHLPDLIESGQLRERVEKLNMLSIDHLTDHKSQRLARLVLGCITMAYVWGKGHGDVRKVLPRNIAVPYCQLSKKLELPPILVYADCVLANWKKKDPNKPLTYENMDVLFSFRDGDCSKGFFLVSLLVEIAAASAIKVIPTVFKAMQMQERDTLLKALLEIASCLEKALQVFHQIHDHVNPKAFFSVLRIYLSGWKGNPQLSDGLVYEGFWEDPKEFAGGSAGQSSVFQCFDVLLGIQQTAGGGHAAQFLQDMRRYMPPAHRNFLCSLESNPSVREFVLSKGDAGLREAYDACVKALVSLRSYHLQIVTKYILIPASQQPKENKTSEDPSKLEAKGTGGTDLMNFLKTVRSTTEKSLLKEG
Assay [2] has as its target T1, Indoleamine 2,3-dioxygenase 1. As to the kind of experiment: Inhibition of IDO1 (unknown origin) assessed as reduction in N'-formlylkynurenine formation using D-Tryptophan as substrate in presence of ascorbate and methylene blue. The following applies: in the assay text read “ascorbate” for “aspartate”. Put shortly:
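Room-temperature reaction: 20 nM IDO, 2 mM D-Trp, 20 mM ascorbate, 3.5 μM methylene blue, 0.2 mg/mL catalase in 50 mM potassium phosphate pH 6.5. Initial rates tracked continuously by absorbance rise at 321 nm (N'-formylkynurenine); IC50 by nonlinear regression, normalized dose-response fit.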
Target sequence in this assay (P14902 whole entry): as the sequence (P14902 whole entry, looked up) above

Assay [3] addresses T2, Tryptophan 2,3-dioxygenase (Homo sapiens, UniProt P48775). Kind of assay: Inhibition of recombinant TDO (unknown origin) assessed as reduction in N-formylkynurenine formation at 10 uM using L-Tryptophan as substrate after 75 mins by UV absorption method relative to control. The method in brief:
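Room-temperature UV assay: recombinant TDO with 200 μM L-tryptophan in TDO assay buffer plus inhibitor, 75 min incubation, then absorbance at 321 nm for N-formylkynurenine. Buffer substituted for TDO as blank.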
Target sequence in this assay (P48775 whole entry, looked up): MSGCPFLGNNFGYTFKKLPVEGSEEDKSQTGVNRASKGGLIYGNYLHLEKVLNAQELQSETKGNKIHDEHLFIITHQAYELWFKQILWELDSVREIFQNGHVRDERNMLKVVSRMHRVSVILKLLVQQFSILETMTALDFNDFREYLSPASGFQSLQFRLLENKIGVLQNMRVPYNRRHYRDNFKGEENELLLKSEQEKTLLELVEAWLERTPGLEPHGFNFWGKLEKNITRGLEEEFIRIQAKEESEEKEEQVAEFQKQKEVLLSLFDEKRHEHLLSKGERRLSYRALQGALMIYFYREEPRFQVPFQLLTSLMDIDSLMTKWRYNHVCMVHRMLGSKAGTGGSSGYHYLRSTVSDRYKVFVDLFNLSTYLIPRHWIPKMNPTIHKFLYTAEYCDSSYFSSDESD

The target of assay [4] is T1, Indoleamine 2,3-dioxygenase 1. As to the kind of experiment: Inhibition of IFN-gamma-stimulated IDO1 in human HeLa cells at 1 uM after 24 hrs by Ehrlich's reagent based assay relative to control. The format is cell-based. The method in brief: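 IFN-γ (100 ng/mL, 24 h) induction of IDO1 in HeLa cells plated at 40,000/well after 24 h adherence; inhibitor in DMSO, 24 h incubation. Reaction ended with 30% TCA, heated 30 min at 50 °C, centrifuged, supernatant reacted with Ehrlich reagent 10 min at room temperature; read at 490 nm.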
Target sequence in this assay (P14902 whole entry, looked up): as the sequence (P14902 whole entry, looked up) above

Assay [5] deals with T2, Tryptophan 2,3-dioxygenase. Kind of assay: Inhibition of recombinant TDO (unknown origin) assessed as reduction in N-formylkynurenine formation using L-Tryptophan as substrate after 75 mins by UV absorption method. Put shortly: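 Recombinant TDO reaction at room temperature in TDO assay buffer with 200 μM L-tryptophan and inhibitor, incubated 75 min; N-formylkynurenine measured by UV absorbance at 321 nm. Blank used buffer in place of enzyme. IC50 from nonlinear regression with normalized dose-response fit.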
Target sequence in this assay (P48775 whole entry): as the sequence (P48775 whole entry, looked up) above

The target in assay [6] is T1, Indoleamine 2,3-dioxygenase 1. As to the kind of experiment: Inhibition of IFN-gamma-stimulated IDO1 in human HeLa cells after 24 hrs by Ehrlich's reagent based assay. The format is cell-based. Put shortly: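 HeLa cells (40,000/well) adhered 24 h, stimulated with 100 ng/mL human recombinant IFN-γ for 24 h, then given inhibitor in DMSO from 10 μM top dose, 3-fold dilutions to 0.1 μM, for 24 h. Stopped with 30% TCA, 30 min at 50 °C, centrifuged; supernatant mixed with Ehrlich reagent 10 min at room temperature, absorbance at 490 nm.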
Target sequence in this assay (P14902 whole entry): as the sequence (P14902 whole entry, looked up) above

Assay [7] deals with HeLa. As to the kind of experiment: Cytotoxicity against human HeLa cells after 48 hrs by MTT assay. The format is functional, cell-based. Put shortly:
(§1)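 Cells seeded at 3-4 × 10^3 per well and incubated overnight, then exposed to compounds added from 10 mM DMSO stock for 48 h; 1% DMSO as negative control.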

Assay [8] concerns HEK-293T. Kind of assay: Cytotoxicity against HEK293T cells after 48 hrs by MTT assay. The class given is cell-based. The settings on record: Homo sapiens. Put shortly: as §1
Assay [9] deals with MCF7. As to the kind of experiment: Cytotoxicity against human MCF7 cells after 48 hrs by MTT assay. The class given is functional, cell-based. The settings on record: MCF7, 48 h. Put shortly: as §1

Molecules are shown by their SMILES.

In the case of `O=C1c2cccnc2C(=O)c2c1c(C(=O)Nc1cccc(Cl)c1)c1ccccn21`, in [1], the inhibition amounted to 29.5%.
On to `COC(=O)c1c2c(n3ccccc13)C(=O)c1ccccc1C2=O`, for which the IC50 in assay [2] came to 156 nM. Besides, the inhibition in assay [3] worked out at 40%; in assay [4], 24%; in assay [1], 77%.
Turning to `O=C1c2cccnc2C(=O)c2c1c(C(=O)Nc1ccccc1)c1ccccn21`, the values for the IC50 in [2] and in assay [5] were 361 nM and 7300 nM, respectively. Further, in assay [1], the inhibition is 68%.
As to `O=C1c2ncccc2C(=O)c2c1c(Cc1ccccc1)c1ccccn21`, the inhibition in assay [1] came to 56%.
As to `COC(=O)c1c2c(n3ccccc13)C(=O)c1cccc(O)c1C2=O`, the IC50 in assay [2] amounted to 87 nM. In addition, the inhibition in assay [4] stood at 12%; in assay [1], 77%.
For `Cc1ccn2c3c(c(C(=O)O)c2c1)C(=O)c1cccnc1C3=O`, the IC50 in assay [2] was determined as 394 nM. The inhibition in assay [1] turned out to be 70%.
For `O=C1c2ncccc2C(=O)c2c1c(C(=O)O)c1ccccn21`, in that order: 1190 nM and 58%.
With `O=C1c2cccnc2C(=O)c2c1c(Cc1ccccc1)c1ccccn21`, the inhibition in assay [1] worked out at 34%.
In the case of `CSc1ccn2c3c(c(C(=O)NCCN(C)C)c2c1)C(=O)c1ncccc1C3=O`, the IC50 in [2] stood at 39 nM; in [6], 372 nM. For the same compound, the inhibition in assay [4] was determined as 77%; in [1], 80.5%.
On to `O=C1c2cccnc2C(=O)c2c1c(C(=O)O)c1ccccn21`, for which the IC50 in assay [2] amounted to 288 nM. Also, the inhibition in assay [3] came to 28%; in assay [1], 70%.
Consider `COC(=O)c1c2c(n3ccccc13)C(=O)c1cccnc1C2=O`, for which the IC50 in assay [2] was found to be 448 nM. Moreover, the inhibition in [1] amounted to 69%.
For `CN(C)CCNC(=O)c1c2c(n3ccccc13)C(=O)c1ccccc1C2=O`, in assay [1], the inhibition amounted to 27%.
Regarding `O=C1c2ccccc2C(=O)c2c1c(C(=O)O)c1ccccn21`, the half-inhibitory concentration (IC50) in [2] is 714 nM. In assay [1], the inhibition came out at 61%.
Regarding `NS(=O)(=O)NCCNC1=NON/C1=C(/NO)Nc1ccc(F)c(Br)c1`, the IC50 in assay [2] is 73 nM; in assay [6] it was 7 nM. The inhibition in assay [4] was found to be 96%.
Regarding `COc1ccn2c3c(c(C(=O)O)c2c1)C(=O)c1ncccc1C3=O`, the inhibition in [1] came to 47%.
Take `COc1cccc2c1C(=O)c1c(O)c3c(c(O)c1C2=O)C[C@@](O)(C(=O)CO)C[C@@H]3O[C@H]1C[C@H](N)[C@H](O)[C@H](C)O1` [DOXORUBICIN]: the IC50 amounted to 660 nM in assay [7] and 1130 nM in assay [8].
With `NC(=S)NNC(=O)c1c2c(n3ccccc13)C(=O)c1ncccc1C2=O`, the concentration for half-maximal inhibition (IC50) in assay [2] was 23 nM; in assay [5], 1200 nM; in [7], greater than 20000 nM; in assay [9], greater than 20000 nM; in assay [8], greater than 20000 nM. Moreover, the inhibition in assay [4] was 22%; in assay [1], 74.5%.
For `O=C(O)c1cccc(NC(=O)c2c3c(n4ccccc24)C(=O)c2cccnc2C3=O)c1`, the IC50 was 390 nM in assay [2] and greater than 100000 nM in [5]. Moreover, the inhibition in [1] was 71.5%.
Consider `Cc1ccccc1NC(=O)c1c2c(n3ccccc13)C(=O)c1cccnc1C2=O`, for which the results for the IC50 in assay [2], in assay [5] and in [6] were 134 nM, greater than 100000 nM and 2660 nM, respectively. In addition, the inhibition in [4] turned out to be 38%; in assay [1] it was 64%.
Consider `Cc1ccccc1NC(=O)c1c2c(n3ccccc13)C(=O)c1ncccc1C2=O`, for which the IC50 is 427 nM in [2] and greater than 100000 nM in [5]. In assay [1], the inhibition was 74%.
In the case of `O=C1c2ccccc2C(=O)c2c1c(C(=O)NCCCO)c1ccccn21`, the inhibition in assay [1] stood at 15%.
On to `CN(C)CCNC(=O)c1c2c(n3ccccc13)C(=O)c1cccnc1C2=O`, for which the IC50 in assay [2] amounted to 188 nM; in [5] it was 7150 nM; in assay [6] it was 1240 nM. Moreover, the inhibition worked out at 88% in assay [3], 81% in assay [4] and 77% in assay [1].
As for `CN(C)CCCNC(=O)c1c2c(n3ccccc13)C(=O)c1ccccc1C2=O`, in [1], the inhibition came to 24%.
On to `O=C1c2cccnc2C(=O)c2c1c(C(=O)O)c1cc(I)ccn21`, for which the IC50 in assay [2] was found to be 117 nM. The figures for the inhibition in assay [4] and in assay [1] were 12% and 67%, respectively.
As to `COC(=O)c1c2c(n3ccccc13)C(=O)c1ncccc1C2=O`, in [2], the half-maximal inhibitory concentration (IC50) stood at 438 nM. For the same compound, the inhibition in assay [1] came to 65%.
As for `CCOC(=O)c1c2c(n3ccccc13)C(=O)c1ncccc1C2=O`, in assay [1], the inhibition amounted to 35%.
Still for that read-out and setting: with `O=C1c2ccccc2C(=O)c2c1c(C(=O)NCCO)c1ccccn21` the figure was 22%; with `CN(C)CCNC(=O)c1c2c(n3ccccc13)C(=O)c1cccc(O)c1C2=O`, 29%.
On to `CN(C)CCNC(=O)c1c2c(n3ccccc13)C(=O)c1ncccc1C2=O`, for which the IC50 in assay [2] came out at 127 nM; in assay [5], 3350 nM; in [6] it was 738 nM. For the same compound, the inhibition in [3] was found to be 91%; in assay [4], 43%; in [1], 78%.
Take `O=C1c2ncccc2C(=O)c2c1c(C(=O)Nc1cccc(Cl)c1)c1ccccn21`: the inhibition in assay [1] stood at 34%.
With `O=C1c2c(O)cccc2C(=O)c2c1c(C(=O)O)c1ccccn21`, the inhibition in [1] amounted to 60%.
As for `O=C1c2ncccc2C(=O)c2c1c(C(=O)O)c1cc(I)ccn21`, the IC50 in [2] was 420 nM. Also, the inhibition in [1] was 67%.
As for `CCOC(=O)c1c2c(n3ccccc13)C(=O)c1cccnc1C2=O`, in assay [2], the 50% inhibitory concentration (IC50) stood at 977 nM. For the same compound, the inhibition in [3] amounted to 14%; in assay [1], 61%.
On to `O=C1c2ncccc2C(=O)c2c1c(C(=O)Nc1ccccc1)c1ccccn21`, for which the values for the IC50 in [2] and in [5] were 119 nM and greater than 100000 nM, respectively. Further, the figures for the inhibition in assay [4] and in assay [1] were 25% and 62%, respectively.
For the compound `Cc1ccn2c3c(c(C(=O)O)c2c1)C(=O)c1ncccc1C3=O`, the inhibition in assay [1] was 54%.
`O=C(O)c1cccc(NC(=O)c2c3c(n4ccccc24)C(=O)c2ncccc2C3=O)c1`: the IC50 came to 148 nM in [2] and 41600 nM in assay [5]. Moreover, the inhibition in assay [4] stood at 9%; in assay [1], 74.5%.
Take `CC(C)OC(=O)c1c2c(n3ccccc13)C(=O)c1ccccc1C2=O`: the inhibition in assay [1] was 13%.
For the compound `COc1ccn2c3c(c(C(=O)O)c2c1)C(=O)c1cccnc1C3=O`, the IC50 in [2] amounted to 299 nM. Also, the inhibition in assay [1] came to 69%.
On to `CCOC(=O)c1c2c(n3ccccc13)C(=O)c1ccccc1C2=O`, for which the IC50 in assay [2] was found to be 332 nM. Further, the inhibition in [1] turned out to be 68%.
On to `CSc1ccn2c3c(c(C(=O)NCCN(C)C)c2c1)C(=O)c1cccnc1C3=O`, for which the IC50 in assay [2] worked out at 50 nM; in [6] it was 1080 nM. Also, the figures for the inhibition in assay [4] and in assay [1] were 42% and 72.5%, respectively.
